Sampled rows, rich in hits. Any-hit rate of the full collection: about 3.7%.
KCNQ1 pot: human KCNQ1 channel potentiation or activation | actives 0.35% (n = 310,000) | B-score at 10 µM | AID 2648 | CHO-K1 KCNQ1, thallium flux FluxOR fluorescence; active compounds read high;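 active = fluorescence ratio B-score, a plate-corrected score, at least three library SD, with initial intensity B-score within 5 SD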
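assay system = CHO-K1 cells stably expressing KCNQ1 | medium = assay buffer, equal DMSO in all wells | timing = 37 °C overnight plating, 90-min dark dye load, 20-min compound pretreatment | measured by = kinetic FluxOR thallium fluorescence, 10-s 1-Hz baseline, 110-s post-stimulus read | measure = fluorescence change relative to baseline, converted to B score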
KCNK9 inh: inhibitors of human KCNK9 two-pore domain potassium channel. HEK293 KCNK9, FluxOR thallium flux fluorescence; active compounds read low. B-score at 10 µM. actives 1.2% (n = 310,000). AID 488922;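 active = ratio B-score over 3 SD below the library mean, with starting fluorescence within 5 SD of its mean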;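 also: negative B-score means less thallium flux so channel inhibition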
KCNQ1 block: inhibitors of human KCNQ1 potassium channel | actives 1.3% (n = 310,000) | CHO-K1 KCNQ1, FluxOR thallium flux fluorescence; active compounds read high | AID 2642 | P51787 | B-score at 10 µM;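 active = compounds whose thallium flux B-score, printed positive for inhibition, exceeds three library SD while starting fluorescence stays within three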;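 also: channel opened by potassium depolarization with thallium stimulus after 20 min compound exposure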
Kir21 block: blocks the mouse Kir2.1 inward-rectifier potassium channel; actives 0.85% (n = 310,000); HEK293-Kir2.1, FluxOR thallium flux fluorescence; active compounds read low; AID 1672; B-score at 10 µM;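 active = fluorescence ratio B-score at or below minus 3 SD of library scores, with starting-brightness B-score within 2 SD, cut at about -4.2 in these data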;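 also: channel flux triggered by added potassium and thallium sulfate stimulus; B-score of peak minus minimum fluorescence over baseline after thallium stimulus; more negative B-score means stronger Kir2.1 block with less thallium influx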
hERG rescue: hERG (human) protection from proarrhythmic block; Q12809; CHO-hERG, FluxOR thallium flux, dofetilide IC70 present; activation (rescue from dofetilide block), less the hit threshold, % at 10 µM; actives 0.51% (n = 310,000); AID 1511;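 active = activation above the mean of controls blocked by dofetilide plus 5 SD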;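 also: thallium influx through hERG after potassium depolarization seen as dye fluorescence rise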
KCNK3 block: human KCNK3 channel inhibition, primary screen; B-score at 10 µM; actives 0.84% (n = 340,000); CHO-KCNK3 thallium flux, FluxOR fluorescence; active compounds read low; O14649;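 active = B-score under library mean minus 4 SD, starting fluorescence ratio at most library mean plus 5 SD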;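 also: more negative B-score means stronger inhibition of thallium flux through KCNK3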
Target sequence (O14649 whole entry, looked up): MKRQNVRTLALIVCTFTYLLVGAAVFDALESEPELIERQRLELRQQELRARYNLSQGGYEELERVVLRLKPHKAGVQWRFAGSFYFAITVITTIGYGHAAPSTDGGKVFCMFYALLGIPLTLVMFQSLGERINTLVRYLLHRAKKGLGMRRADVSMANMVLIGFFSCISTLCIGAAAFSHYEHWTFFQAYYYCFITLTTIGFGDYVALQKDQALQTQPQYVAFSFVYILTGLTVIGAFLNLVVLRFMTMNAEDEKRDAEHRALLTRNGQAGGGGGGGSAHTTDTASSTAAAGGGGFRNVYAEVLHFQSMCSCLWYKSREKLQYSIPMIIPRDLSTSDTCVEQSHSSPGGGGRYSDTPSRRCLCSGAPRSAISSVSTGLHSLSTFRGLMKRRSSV
Numbers without * were called inactive; i = inactive; . = not tested or not shown.

SMILES | KCNQ1 pot | KCNK9 inh | KCNQ1 block | Kir21 block | hERG rescue | KCNK3 block
CCCC[N+]12CCC(CC1)C(C(=O)c1cccs1)C2 (centres undefined) | i | i | i | -4.9* | -6 | i
CC1(C)CSC(=NCc2ccccc2)N1 | 7* | i | i | 0.11 | -6 | i
COc1ccc(C2NCCc3[nH]cnc32)cc1 (centres undefined) | i | i | i | -0.05 | -4 | i
O=C(Cc1ccc(Cl)c(Cl)c1)NCC1(N2CCOCC2)CCCCC1 | i | i | i | -0.26 | -23 | i
COc1ccc(OCC#CCN2CCCCCC2)cc1 | i | i | i | 0.55 | -13 | i
O=C1NC(=O)C2(CCN(c3ccccc3)CC2)C(=O)N1 | . | . | . | . | . | i
Clc1cccc(CNCCc2ccc3c(c2)OCO3)c1 | i | i | i | 0.85 | -8 | i
CCOc1cc(CNCCc2c[nH]c3ccccc23)cc(Cl)c1OC | i | i | i | -5.6* | -18 | i
N#CC(C#N)=NNc1ccc(-n2ccc(C(F)(F)F)n2)cc1 | i | i | 7* | -6* | -36 | i
Cc1cc(-c2ccccc2)cc(-c2ccccc2)[n+]1CCc1ccccc1 | i | -8* | 8* | -6.9* | -26 | i
CCn1c(O)c(C=Nc2ccc(N3CCOCC3)c(Br)c2)c(=O)n(CC)c1=S | i | i | i | 0.69 | -18 | i
CCCN1CCCC(C(=O)c2cc(C)c(OC)c(C)c2)C1 (centres undefined) | i | i | i | -1.6 | 3 | i
Cc1ccsc1/C=C1\C(=O)NC(=S)N(C)C1=O | i | i | 8* | 0.02 | -3 | i
CCOP(=S)(OCC)c1ccc(N(C)C)cc1 | 9* | i | i | -0.02 | 1 | i
c1ccc(-c2cc(-c3ccccc3)[n+](-c3ccccc3)c(-c3ccccc3)c2)cc1 | i | i | 13* | -6.4* | -35 | -10*
Oc1cccc2cccnc12 | i | -11* | i | -0.48 | -2 | .
CCOC(=O)c1cccc(-[n+]2c(-c3ccccc3)cc(-c3ccccc3)cc2-c2ccccc2)c1 | i | i | 13* | -11* | -38 | i
C/C1=C\[C@@H](C)C/C=C/[C@H]2[C@@H]3O[C@]3(C)[C@@H](C)[C@H]3[C@H](Cc4c[nH]c5ccccc45)NC(=O)[C@]32C(=O)/C=C/C(=O)[C@@H]1O | 22* | i | i | -2.1 | -1 | i
COc1ccc2c(c1)C(c1ccc(N(CCCl)CCCl)cc1)=NCC2 | . | . | . | . | . | -8.7*
CC(C)OP(=O)(OC(C)C)C(O)c1cccnc1 (centres undefined) | i | i | i | -0.02 | -9 | i
O=C(CCN1CC2CCC(CC2)C1)c1cccs1 | . | . | . | . | . | i
COc1ccccc1CN1CCN(C(=O)COc2cccc(C)c2)CC1 | i | i | i | 0.75 | -6 | i
Fc1ccc(CCNCc2ccccc2Cl)cc1 | i | i | i | 0.28 | -5 | i
CCN(CC)c1ccc(/C=C2\C(=O)NC(=S)N(C)C2=O)o1 | i | i | 7* | -2.4 | -7 | i
O=C(NCCCN1CC1)Nc1cccc2ccccc12 | . | . | . | . | . | i
SMILES | KCNQ1 pot | KCNK9 inh | KCNQ1 block | Kir21 block | hERG rescue | KCNK3 block
O=C(Cn1cc(C(=O)c2ccccc2)c2ccccc21)NCc1ccco1 | i | -9* | i | -1.1 | -8 | i
COC(=O)C1=CO[C@@H](C)[C@@H]2CN(CCc3c[nH]c4ccccc34)CC[C@H]12 | i | i | i | -2.3 | -4 | i
COc1ccc(Br)cc1CNCCc1ccc2c(c1)OCO2 | i | i | i | -4.5* | -6 | i
COC(=O)c1c(C)[nH]c(C(=O)C(Cc2ccccc2)N(C)C)c1C (centres undefined) | i | i | i | -1.4 | -10 | i
C(#CCN1CCOCC1)COCC#Cc1ccccc1 | i | i | i | -2.2 | 5.3* | i
OC(Cn1c2ccccc2c2ccccc21)C[n+]1cccc2ccccc21 (centres undefined) | i | i | i | -5.2* | -5 | i
C=C1C(=O)O[C@@H]2C[C@@H](C)[C@@H]3C=CC(=O)[C@@]3(C)[C@@H](O)[C@H]12 | i | i | i | -4.3* | -8 | i
COc1cccc(CNCCc2ccccc2)c1OC | i | i | i | 1.9 | -8 | i
C[C@]12CCC3C(CC[C@H]4C[C@@H](O)CC[C@]34C)C1C[C@@H](N)[C@@H]2O (some centres undefined) | . | . | . | . | . | i
O=[N+]([O-])c1ccc(N2CCOCC2)c2ccncc12 | i | i | i | -0.67 | -5 | i
O=S(=O)(c1ccc(Cl)cc1)N1CCCCC1c1cccnc1 (centres undefined) | i | i | i | -9* | -5 | i
COCCNC(=O)CN1C(=O)CN=C(c2ccccc2)c2ccccc21 | i | i | i | -1.5 | -7 | i
CCOc1cc(C=C2C(=O)NC(=O)NC2=O)ccc1OS(=O)(=O)c1ccccc1 | i | i | i | -5.5* | -10 | i
CNCC(O)c1cc(OCc2ccccc2)c(OCc2ccccc2)cc1F (centres undefined) | i | i | i | -6* | -16 | i
c1ccc(CC(NCc2ccco2)c2ccccc2)cc1 (centres undefined) | i | i | 6* | -3.8 | -15 | i
Cc1cccc2c1=NC(=O)/C(=C/c1c(O)[nH]c(=O)[nH]c1=O)C=2 | i | i | i | 3 | -3 | i
O=c1cccc2n1CC1CC2CN(Cc2c(F)cccc2Cl)C1 (centres undefined) | i | i | i | -0.73 | -6 | i
COc1cccc(CC(=O)N2CCN(Cc3cccc(Cl)c3)CC2)c1 | 8* | i | i | -0.25 | -5 | i
O=[N+]([O-])c1cc(F)c(N2CCCC2)cc1Br | i | i | 6* | -1.3 | -8 | i
CN(c1ccccc1)P(=O)(N1CC1)N1CC1 | . | . | . | . | . | i
O=P(Nc1cccnc1)(Oc1ccccc1Cl)Oc1ccccc1Cl | i | i | i | -4.8* | -18 | i
C=C1C(=O)[C@@]23C[C@H]4[C@@H]5[C@@]6(C)CCC[C@@]57[C@@H]2[C@@H](O)[C@@H]1C[C@H]3[C@H]7N4C6 | i | i | i | -0.85 | -4 | i

Bioassay records as filed in PubChem BioAssay.
